What is called IC50 is the concentration needed to halve the response being measured. Low readings indicate greater potency in that assay, high ones weaker potency in that assay.

The record followed here is ChEMBL document CHEMBL2021788, “Cytotoxic cardiac glycosides and other compounds from Asclepias syriaca” (J Nat Prod, 2012).

One assay concerns MCF7. Description: Cytotoxicity against human MCF7 cells after 72 hrs by CellTiter-Glo assay. The note with it: MCF7, 72 h. It counts as functional, cell-based. The essentials:
(§1)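 Breast lines (normal Hs578Bst; cancer Hs578T, T47D, Sk-Br-3, MCF-7) seeded at 3000 cells/well in 384-well plates, attached overnight. Compound dispensed acoustically at 14 concentrations spanning 0.002−40 μM, 72 h incubation. Viability by CellTiter-Glo luminescence read after 2 min shaking and 15 min stabilization. Triplicate dose−response curves, data normalized to median, IC50 from curve fit.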
On the technique in general: ATP-based viability assays read luminescence as a measure of living cells.

In a further assay the test system is T47D. Description: Cytotoxicity against human T47D cells after 72 hrs by CellTiter-Glo assay. It counts as functional, cell-based. The essentials: as §1
The test system of a further assay is SK-BR-3. Nature of the assay: Cytotoxicity against human SK-BR-3 cells after 72 hrs by CellTiter-Glo assay. The note with it: SK-BR-3, 72 h. It counts as functional, cell-based. An outline of the steps:
as §1

Assay [1] deals with Hs-578T. Description: Cytotoxicity against human Hs578T cells after 72 hrs by CellTiter-Glo assay. The format is functional, cell-based. An outline of the steps: as §1
A short description of assay [2]: Cytotoxicity against human Hs578Bst cells after 72 hrs by CellTiter-Glo assay. It counts as cell-based. An outline of the steps: as §1
For assay [3], the system named is Hs-578T. Nature of the assay: Cytotoxicity against human Hs578T cells at 40 uM after 72 hrs by CellTiter-Glo assay relative to untreated control. The format is functional, cell-based. The essentials: (§2)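 Hs578T or Hs578Bst cells plated at 3000/well in 384-well format, grown overnight, then exposed to 40 μM (top of a 14-point 0.002−40 μM series) for 72 h. CellTiter-Glo luminescence after 2 min shaking plus 15 min stabilization; viability given as percent of control, n = 3, ± SD.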

A short description of assay [4]: Cytotoxicity against human Hs578Bst cells at 40 uM after 72 hrs by CellTiter-Glo assay relative to untreated control. It counts as cell-based. An outline of the steps: as §2

As to `C[C@H]1O[C@@H](O[C@H]2CC[C@@]3(C)[C@@H](CC[C@@H]4[C@@H]3CC[C@]3(C)[C@](O)(C5=CC(=O)OC5)CC[C@]43O)C2)[C@H](O)[C@H](O)[C@@H]1O[C@@H]1O[C@H](CO)[C@@H](O)[C@H](O)[C@H]1O`, the IC50 in the assay on MCF7 is more than 40 µM; in the assay on T47D, more than 40 µM; with SK-BR-3, more than 40 µM; in the assay on Hs-578T [1], more than 40 µM; in assay [2], 14.2 µM. Moreover, the % toxicity is 56% in the assay on Hs-578T [3] and 38.2% in assay [4].

Regarding `C[C@H]1O[C@@H](O[C@H]2CC[C@@]3(C)[C@@H](CC[C@@H]4[C@@H]3CC[C@]3(C)[C@@H](C5=CC(=O)OC5)CC[C@]43O)C2)[C@H](O)[C@H](O)[C@@H]1O[C@@H]1O[C@H](CO)[C@@H](O)[C@H](O)[C@H]1O`, the IC50 with MCF7 stood at 5.3 µM; in the assay with T47D, 1.76 µM; in the assay on SK-BR-3, 2.52 µM; in the assay on Hs-578T [1] it was 0.593 µM; in assay [2] it was 0.043 µM. Also, the % toxicity in the assay on Hs-578T [3] amounted to 91.5%; in assay [4], 51.7%.

For the compound `O=c1c(O[C@@H]2OC[C@@H](O)[C@H](O)[C@H]2O[C@@H]2O[C@H](CO)[C@H](O)[C@H](O)[C@H]2O)c(-c2ccc(O)cc2)oc2cc(O)cc(O)c12`, the 50% inhibitory concentration (IC50) (in the assay on MCF7; in the assay on T47D; with SK-BR-3; with Hs-578T [1]; in assay [2]) was more than 40 µM in each case. For the same compound, the % toxicity with Hs-578T [3] turned out to be 32.7%; in assay [4] it was 13.9%.

Take `C[C@]12CC[C@H](O[C@@H]3O[C@H](CO)[C@@H](O)[C@H](O)[C@H]3O)C[C@@H]1CC[C@@H]1[C@@H]2CC[C@]2(C)[C@@H](C3=CC(=O)OC3)CC[C@]12O` [DESGLUCOUZARIN]: the IC50 in the assay on MCF7 was 17 µM; in the assay on T47D, 11.7 µM; in the assay on SK-BR-3, 18.1 µM; in the assay with Hs-578T [1], 6.28 µM; in assay [2], 1.05 µM. The figures for the % toxicity (in the assay with Hs-578T [3]; in assay [4]) were 85.5% and 51.6%, respectively.

As for `C[C@]12CC[C@H](O)C[C@H]1CC[C@@H]1[C@@H]2CC[C@]2(C)[C@@H](C3=CC(=O)OC3)CC[C@]12O` [DIGITOXIGENIN], the 50% inhibitory concentration (IC50) in the assay with MCF7 amounted to 9.1 µM; with T47D, 2.53 µM; in the assay on SK-BR-3, 4.42 µM; with Hs-578T [1], 1.02 µM; in assay [2], 0.15 µM. For the same compound, the % toxicity was 92.3% with Hs-578T [3] and 49.8% in assay [4].

`C[C@H]1O[C@@H](O[C@H]2[C@@H](O)C[C@H](O[C@H]3[C@@H](O)C[C@H](O[C@H]4CC[C@@]5(C)[C@H](CC[C@@H]6[C@@H]5C[C@@H](O)[C@]5(C)[C@@H](C7=CC(=O)OC7)CC[C@]65O)C4)O[C@@H]3C)O[C@@H]2C)C[C@H](O)[C@@H]1O` [DIGOXIN]: the IC50 in the assay on MCF7 stood at 4.7 µM; in the assay on T47D it was 0.66 µM; in the assay on SK-BR-3, 1.08 µM; in the assay with Hs-578T [1], 0.251 µM; in assay [2], 0.04 µM. Moreover, the % toxicity with Hs-578T [3] is 93.5%; in assay [4] it was 47.7%.

Regarding `COc1cccc2c1C(=O)c1c(O)c3c(c(O)c1C2=O)C[C@@](O)(C(=O)CO)C[C@@H]3O[C@H]1C[C@H](N)[C@H](O)[C@H](C)O1` [DOXORUBICIN], the IC50 in the assay with MCF7 turned out to be 1.54 µM; in the assay with T47D, 1.9 µM; in the assay on SK-BR-3 it was 0.21 µM; with Hs-578T [1] it was 0.546 µM; in assay [2] it was 0.18 µM. In addition, the values for the % toxicity (in the assay with Hs-578T [3]; in assay [4]) were 98.3% and 64.3%, respectively.

For the compound `C[C@@H]1O[C@@H](O[C@H]2C[C@@H](O)[C@]3(CO)[C@H]4[C@H](O)C[C@]5(C)[C@@H](C6=CC(=O)OC6)CC[C@]5(O)[C@@H]4CC[C@]3(O)C2)[C@H](O)[C@H](O)[C@H]1O` [OUABAIN], the IC50 in the assay with MCF7 was 10.6 µM; with T47D, 0.385 µM; in the assay on SK-BR-3, 0.403 µM; in the assay with Hs-578T [1], 0.11 µM; in assay [2] it was 0.006 µM. Moreover, the % toxicity was 93% with Hs-578T [3] and 55.8% in assay [4].

In the case of `C[C@]12CC[C@H](O[C@@H]3O[C@H](CO[C@@H]4O[C@H](CO)[C@@H](O)[C@H](O)[C@H]4O)[C@@H](O)[C@H](O)[C@H]3O)C[C@@H]1CC[C@@H]1[C@@H]2CC[C@]2(C)[C@@H](C3=CC(=O)OC3)CC[C@]12O` [UZARIN], the IC50 was 11.6 µM in the assay with MCF7; 9.5 µM in the assay on T47D; 19.4 µM with SK-BR-3; 4.58 µM in the assay on Hs-578T [1]; 0.76 µM in assay [2]. Further, the % toxicity came out at 84% in the assay on Hs-578T [3] and 54.7% in assay [4].
